We go through 14 compounds from ChEMBL document CHEMBL3588809, “Antioxidant and Anti-Inflammatory Phenolic Glycosides from Clematis tashiroi” (J Nat Prod, 2015).

For data set [1], the system named is RAW264.7. Kind of data set: Anti-inflammatory activity in mouse RAW264.7 cells assessed as inhibition of LPS-induced nitric oxide production at 20 ug/ml incubated for 24 hrs by Griess reagent based assay. It counts as functional, cell-based. The gist of the method:
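RAW 264.7 macrophages grown in DMEM with 5% heat-inactivated fetal calf serum at 37 °C, 5% CO2. Cells seeded at 2 × 10^5/well, treated with compound (DMSO stock diluted in PBS) together with LPS 1000 ng/mL for 24 h. Medium nitrite read with Griess reagent at 550 nm against NaNO2 standard curve; LPS-only NO set as 100%; triplicate; quercetin positive control.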
Background: The Griess reaction detects nitrite, a stable product of nitric oxide.

Data set [2] is described as follows: Antioxidant activity assessed as DPPH free radical scavenging activity at 100 ug/ml incubated for 30 mins by ELISA method. Type of data set: physicochemical. The conditions noted are these: 0.5 h. The gist of the method: (§1)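 Sample (120 μL, 10−100 μg/mL) mixed with 30 μL of 0.75 mM DPPH in methanol, shaken in the dark at room temperature for 30 min, absorbance read at 517 nm on a plate reader. Methanol negative control, α-tocopherol (10−40 μg/mL) positive control. ED50 taken as concentration scavenging 50% of DPPH radicals.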
Background: The DPPH test is a chemical assay of radical scavenging.

A short description of data set [3]: Antioxidant activity assessed as DPPH free radical scavenging activity incubated for 30 mins by ELISA method. It counts as physicochemical. The conditions noted are these: 0.5 h; read-out: ED50 (the source's name). The method, boiled down: as §1
For data set [4], the system named is RAW264.7. Kind of data set: Anti-inflammatory activity in mouse RAW264.7 cells assessed as inhibition of LPS-induced nitric oxide production incubated for 24 hrs by Griess reagent based assay. It counts as functional, cell-based. The conditions noted are these: RAW264.7, 24 h. The method, boiled down:
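RAW 264.7 macrophages grown in DMEM with 5% heat-inactivated FCS at 37 °C, 5% CO2; plated at 2 × 10^5 cells/well and stimulated with LPS (1000 ng/mL) concurrently with test agents (DMSO stocks diluted in PBS) for 24 h. Nitrite in medium measured with Griess reagent at 550 nm against NaNO2 standard curve; LPS-only set as 100%; triplicates; IC50 reported.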

Active and inactive are the calls of the source. The calls are words filed in the database; no cut-off is given here.

For orientation: IC50 means the concentration at which inhibition is half-maximal.

On to `O=C(/C=C/c1ccc(O)c(O)c1)OC[C@H]1O[C@@H](Oc2ccc(/C=C/C(=O)O[C@@H]3O[C@H](CO)[C@@H](O)[C@H](O)[C@H]3O)cc2)[C@H](O)[C@@H](O)[C@@H]1O`, for which the inhibition entry in data set [1] was “inactive”. Also, in data set [2], the Activity was found to be 99.7%. For the same compound, the EC50 in data set [3] amounted to 47 µM.
For the compound `O=C(/C=C/c1ccc(O)c(O)c1)OC[C@H]1O[C@@H](Oc2ccc(/C=C/C(=O)O[C@@H]3O[C@H](CO)[C@@H](O)[C@H](O)[C@H]3O)cc2O)[C@H](O)[C@@H](O)[C@@H]1O`, in data set [1], the inhibition entry was “inactive”. Also, in data set [2], the Activity was found to be 99.8%. The EC50 in data set [3] was found to be 13.3 µM.
On to `O=C(/C=C/c1ccc(O[C@@H]2O[C@H](COC(=O)/C=C/c3ccc(O)c(O)c3)[C@@H](O)[C@H](O)[C@H]2O)c(O)c1)OC[C@H]1O[C@@H](Oc2cc(/C=C/c3ccc(O)c(O)c3)oc(=O)c2)[C@H](O)[C@@H](O)[C@@H]1O`, for which the inhibition result in data set [1] is “inactive”. For the same compound, the Activity in data set [2] was determined as 98.8%. The EC50 in data set [3] was 17 µM.
Regarding `Cc1c(C)c2c(c(C)c1O)CCC(C)(CCCC(C)CCCC(C)CCCC(C)C)O2` (racemic) [alpha-TOCHOPHEROL], the EC50 in data set [3] worked out at 27.8 µM.
For `O=C(/C=C/c1ccc(O)cc1)OC[C@H]1OC(O)[C@H](O)[C@@H](O)[C@@H]1O` (some centres undefined), the inhibition entry in data set [1] was “inactive”. For the same compound, the Activity in data set [2] was determined as 5%.
As to `O=C(/C=C/c1ccc(O)cc1)OC[C@H]1O[C@@H](Oc2cc(/C=C/C(=O)O[C@@H]3O[C@H](CO)[C@@H](O)[C@H](O)[C@H]3O)ccc2O)[C@H](O)[C@@H](O)[C@@H]1O`, the inhibition entry in data set [1] is “inactive”. Moreover, the Activity in data set [2] is on record as 32.2%.
Turning to `O=C(/C=C/c1ccc(O)c(O)c1)OC[C@H]1O[C@@H](Oc2cc(/C=C/C(=O)O[C@@H]3O[C@H](CO)[C@@H](O)[C@H](O)[C@H]3O)ccc2O)[C@H](O)[C@@H](O)[C@@H]1O`, the inhibition entry in data set [1] was “inactive”. Also, the Activity in data set [2] came out at 99.4%. In data set [3], the EC50 was determined as 39.9 µM.
As for `O=C(O)/C=C/c1ccc(O[C@@H]2O[C@H](CO)[C@@H](O)[C@H](O)[C@H]2O)c(O)c1`, in data set [1], the inhibition entry is “inactive”. In data set [2], the Activity is given as 91.2%. The EC50 in data set [3] was 175 µM.
For `O=C(/C=C/c1ccc(O)c(O)c1)O[C@@H]1O[C@H](CO)[C@@H](O)[C@H](O)[C@H]1O` the same measures were “inactive”, 99.3% and 29.1 µM.
Turning to `O=c1c(O)c(-c2ccc(O)c(O)c2)oc2cc(O)cc(O)c12` [QUERCETIN], the half-maximal inhibitory concentration (IC50) in data set [4] is 1.8 µM.
On to `O=C(/C=C/c1ccc(O)c(O)c1)OC[C@H]1O[C@@H](Oc2cc(/C=C/c3ccc(O)c(O)c3)oc(=O)c2)[C@H](O)[C@@H](O)[C@@H]1O`, for which the Activity in data set [2] turned out to be 99%. The half-maximal inhibitory concentration (IC50) in data set [4] came out at 14.9 µM. In data set [3], the EC50 is 13 µM.
Consider `COc1cc(/C=C/C(=O)OC[C@H]2O[C@@H](Oc3ccc(/C=C/C(=O)O[C@@H]4O[C@H](CO)[C@@H](O)[C@H](O)[C@H]4O)cc3O)[C@H](O)[C@@H](O)[C@@H]2O)ccc1O`, for which, in data set [1], the inhibition entry was “inactive”. The Activity in data set [2] worked out at 74.8%. Also, the EC50 in data set [3] worked out at 87 µM.
For the compound `O=C(/C=C/c1ccc(O)c(O)c1)OC[C@H]1OC(O)[C@H](O)[C@@H](O)[C@@H]1O` (some centres undefined), in data set [1], the inhibition result was “inactive”. Further, the Activity in data set [2] amounted to 9.8%.
On to `O=C(/C=C/c1ccc(O)cc1)OC[C@H]1O[C@@H](Oc2ccc(/C=C/C(=O)O[C@@H]3O[C@H](CO)[C@@H](O)[C@H](O)[C@H]3O)cc2O)[C@H](O)[C@@H](O)[C@@H]1O`, for which the inhibition result in data set [1] was “inactive”. Besides, in data set [2], the Activity was determined as 7.8%.
